Hck-Nef inh – inhibitors of Nef-activated human Hck kinase, primary screen, biochemical, Z-Lyte FRET, 384-well, Hck-YEEI; Tyrosine-protein kinase HCK (Homo sapiens), P08631; Recombinant Hck-YEEI plus Nef, Z-Lyte FRET kinase assay; inhibition, % at 20 µM; hit rate 0.68% among 220,000; AID 463187, 2010;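 active = Hck-Nef kinase inhibition above about 50%, limit read from the data; inactive = inhibition below that limit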
Target sequence (P08631 whole entry, looked up): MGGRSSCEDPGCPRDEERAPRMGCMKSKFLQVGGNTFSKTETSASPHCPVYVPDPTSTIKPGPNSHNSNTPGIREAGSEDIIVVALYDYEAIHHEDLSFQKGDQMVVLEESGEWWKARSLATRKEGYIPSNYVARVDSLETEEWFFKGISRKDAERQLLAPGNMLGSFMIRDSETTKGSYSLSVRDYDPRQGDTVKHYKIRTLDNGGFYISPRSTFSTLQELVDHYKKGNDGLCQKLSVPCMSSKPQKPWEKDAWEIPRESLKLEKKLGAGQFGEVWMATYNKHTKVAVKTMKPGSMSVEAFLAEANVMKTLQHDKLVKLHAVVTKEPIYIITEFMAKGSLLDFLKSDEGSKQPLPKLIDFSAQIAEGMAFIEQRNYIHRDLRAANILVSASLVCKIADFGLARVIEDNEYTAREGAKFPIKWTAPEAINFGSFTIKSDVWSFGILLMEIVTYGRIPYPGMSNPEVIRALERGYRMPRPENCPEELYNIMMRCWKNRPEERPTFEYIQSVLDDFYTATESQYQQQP
RanGTP-Impb inh – inhibitors of RanGTP-importin-beta interaction, primary screen, biochemical, FRET, CFP-Ran, YFP-importin-beta, homogeneous. inhibition, % (no concentration beside the values). AID 2216, 2009. cell-free CFP-Ran/YFP-importin-beta FRET ratio. Ran GTPase (GTP-bound) - importin-beta complex. hit rate 1.1% among 300,000;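 active = more than half of the replicate wells show a fall in the fluorescence ratio signal beyond about 16%, limit read from the data, passing the limit was not always enough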
Runt-CBFb FRET – inhibitors of RUNX1 Runt–CBFb binding, primary screen, biochemical, FRET, Cerulean-Runt, Venus-CBFb, uHTS. hit rate 0.46% among 220,000. Cerulean-Runt/Venus-CBFb FRET ratio 530/480, 1 h. AID 1496, 2009. Runt-related transcription factor 1 (Homo sapiens) + Core-binding factor subunit beta …. inhibition, % at 20 µM;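 active = inhibition over about 50% at 20 µM in the single-dose screen, limit read from the data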
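Reagent – Venus-CBFb binding partner, 100 nM · Assay system – Cerulean-tagged RUNX1 Runt domain (FRET donor) fusion protein · Input – 100 nM per protein · Incubation – two 1 h room-temperature incubations shielded from light · Measured by – FRET fluorescence · Medium – Tris buffer pH 7.5 with salts and BSA · Benchmarks – unlabeled CBFb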
Runt-SMMHC FRET – inhibitors of RUNX1 Runt–CBFb-SMMHC binding, primary screen, biochemical, FRET, Cerulean-Runt, Venus-CBFb-SMMHC, uHTS; Cerulean-Runt/Venus-CBFb-SMMHC FRET ratio 530/480, 1 h; inhibition, % at 20 µM; hit rate 0.74% among 220,000;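 active = mean inhibition across duplicate retests at 20 µM reaching about 50%, limit read from the data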;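 note: inhibitors lower the FRET ratio by blocking Runt binding to CBFb-SMMHC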
Hits are given with their value. Rows were chosen to be rich in hits. Some 1.8% of all compounds tested hit in one or more screens of this group.

CCC(NC(=S)NC1CCCCC1)c1ccc(C)cc1 (stereo unspecified) was read as RanGTP-Impb inh inactive.
Screening CCOC(=O)CN1C(=O)/C(=C/c2ccc(Cl)cc2)Oc2ccccc21 returned RanGTP-Impb inh inactive.
O=C(NCCO)c1ccc2[nH]c3c(c2c1)CCCC3 was read as Hck-Nef inh inactive, RanGTP-Impb inh 18, Runt-CBFb FRET inactive and Runt-SMMHC FRET inactive.
`Cc1ccc(-c2c(C(=O)Nc3ccccc3C)c(C)[nH]c(=S)c2C#N)o1` gave Hck-Nef inh 56, RanGTP-Impb inh inactive, Runt-CBFb FRET inactive and Runt-SMMHC FRET inactive.
N=c1c(S(=O)(=O)c2ccc(Br)cc2)cc2c(=O)n3ccccc3nc2n1C1CCCC1 was read as RanGTP-Impb inh 69.
Cc1c(C=O)c2ccccn2c1C(=O)c1cccc([N+](=O)[O-])c1 was read as Hck-Nef inh inactive, RanGTP-Impb inh inactive, Runt-CBFb FRET inactive and Runt-SMMHC FRET inactive.
Cc1ccc(NC(=O)CCNS(=O)(=O)c2ccc3c(c2)CCC(=O)N3)cc1C was read as RanGTP-Impb inh inactive.
CC(CC(=O)Nc1ccc(S(=O)(=O)Nc2ncccn2)cc1)c1ccccc1 (stereo unspecified) was read as RanGTP-Impb inh inactive.
`COCCNC(=O)/C(C#N)=C/c1c(N2CC(C)OC(C)C2)nc2ccccn2c1=O` (stereo unspecified) gave Hck-Nef inh inactive, RanGTP-Impb inh inactive, Runt-CBFb FRET inactive and Runt-SMMHC FRET 82.
`COc1ccc(Cn2c(=N)c(C(=O)NC3CCCCC3)cc3c(=O)n4ccccc4nc32)cc1` gave RanGTP-Impb inh 28.
`CC(Nc1ncnc2sccc12)c1ccccc1` (stereo unspecified) gave RanGTP-Impb inh 27.8.
O=c1cc(N2CCN(Cc3ccccc3)CC2)[nH]c(=O)n1-c1cccc(C(F)(F)F)c1 was read as Hck-Nef inh inactive, RanGTP-Impb inh 41, Runt-CBFb FRET inactive and Runt-SMMHC FRET inactive.
For CN1CC=C2C(C#N)=C(N)C(C#N)(C#N)[C@H](c3ccoc3)[C@H]2C1 the results were Hck-Nef inh inactive, RanGTP-Impb inh 51.5, Runt-CBFb FRET inactive and Runt-SMMHC FRET 59.0.
CC1OC23CCCCC2C(C#N)(C(=N)O3)C1(C#N)C#N (stereo unspecified) was read as Hck-Nef inh inactive, RanGTP-Impb inh inactive, Runt-CBFb FRET inactive and Runt-SMMHC FRET inactive.
For O=C(CN1C(=O)c2ccccc2C1=O)Nc1cccc([N+](=O)[O-])c1 the results were Hck-Nef inh inactive, RanGTP-Impb inh 21.4, Runt-CBFb FRET inactive and Runt-SMMHC FRET inactive.
Screening Cc1cc(C)nc(NS(=O)(=O)c2ccc(NC(=O)c3ccc4c(c3)OCCO4)cc2)n1 returned Hck-Nef inh inactive, RanGTP-Impb inh inactive, Runt-CBFb FRET inactive and Runt-SMMHC FRET inactive.
For CC1=CC=CC2=NC(=O)CC(C)(C(=O)N(CC(=O)NC3CCCC3)c3ccc(F)cc3)N12 (stereo unspecified) the results were RanGTP-Impb inh inactive.
Cn1c2c(c(=O)n(C)c1=O)NC1(N2)C(=O)Nc2ccccc21 (stereo unspecified) was read as Hck-Nef inh inactive, RanGTP-Impb inh 36.8, Runt-CBFb FRET inactive and Runt-SMMHC FRET inactive.
CCc1ccc2nc3nc(C)cc(C)c3c(N)c2c1 was read as Hck-Nef inh inactive, RanGTP-Impb inh 149, Runt-CBFb FRET inactive and Runt-SMMHC FRET inactive.
For C=CCNC(=O)C(C#N)c1nc2ccccc2nc1N1CCCCCC1 (stereo unspecified) the results were Hck-Nef inh inactive, RanGTP-Impb inh 74, Runt-CBFb FRET inactive and Runt-SMMHC FRET 65.
For CC(=O)N1CC=C2C(C#N)=C(N)C(C#N)(C#N)[C@H](c3ccoc3)[C@H]2C1 the results were Hck-Nef inh inactive, RanGTP-Impb inh inactive, Runt-CBFb FRET inactive and Runt-SMMHC FRET inactive.
COCCNC(=O)/C(C#N)=C/c1c(N2CCN(c3ccccc3)CC2)nc2ccccn2c1=O was read as RanGTP-Impb inh inactive.
For Fc1ccccc1-c1ccc(/C=N/Nc2nc3ccccc3[nH]2)o1 the results were Hck-Nef inh inactive, Runt-CBFb FRET inactive and Runt-SMMHC FRET 76.7.
Screening COC(=O)c1ccc(C2C(C#N)=C(N)Oc3cc(N)ccc32)cc1 (stereo unspecified) returned RanGTP-Impb inh inactive.
For OC(c1ccc(F)cc1)C(CN1CCOCC1)c1ccccc1 (stereo unspecified) the results were RanGTP-Impb inh inactive.

High-throughput results from PubChem BioAssay.
